Reference: PMC3827909 (The Journal of organic chemistry, 2013)

Assays:
NF-κB p65 = NF-κB p65 (Homo sapiens, UniProt Q04206); experiment: NF-κB p65 inhibition assay; assay type: cell-based
[1] = Hydroxyl radical-scavenging assay; assay type: biochemical; details: ED50 <20 μM considered active
Outline: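 In vitro scavenging assay run on the solvent partitions of the methanolic root-bark extract (hexanes, CHCl3, EtOAc, n-BuOH) and on pure isolates, with a positive control. ED50 is the concentration that scavenges hydroxyl radicals by 50%.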

[2] = tested on: HT-29 human colon cancer cell line; experiment: Cytotoxicity against HT-29 cell line; assay type: cell-based; details: HT-29, read-out: cytotoxicity IC50 (concentration inhibiting HT-29 cell growth by 50%)
Outline: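 Pure isolates were tested against HT-29 human colon cancer cells, with a positive control. IC50 is the concentration that inhibits HT-29 cell growth by 50%, and an IC50 below 10 μM is counted as active.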

NF-κB p65, sequence (Q04206 whole entry): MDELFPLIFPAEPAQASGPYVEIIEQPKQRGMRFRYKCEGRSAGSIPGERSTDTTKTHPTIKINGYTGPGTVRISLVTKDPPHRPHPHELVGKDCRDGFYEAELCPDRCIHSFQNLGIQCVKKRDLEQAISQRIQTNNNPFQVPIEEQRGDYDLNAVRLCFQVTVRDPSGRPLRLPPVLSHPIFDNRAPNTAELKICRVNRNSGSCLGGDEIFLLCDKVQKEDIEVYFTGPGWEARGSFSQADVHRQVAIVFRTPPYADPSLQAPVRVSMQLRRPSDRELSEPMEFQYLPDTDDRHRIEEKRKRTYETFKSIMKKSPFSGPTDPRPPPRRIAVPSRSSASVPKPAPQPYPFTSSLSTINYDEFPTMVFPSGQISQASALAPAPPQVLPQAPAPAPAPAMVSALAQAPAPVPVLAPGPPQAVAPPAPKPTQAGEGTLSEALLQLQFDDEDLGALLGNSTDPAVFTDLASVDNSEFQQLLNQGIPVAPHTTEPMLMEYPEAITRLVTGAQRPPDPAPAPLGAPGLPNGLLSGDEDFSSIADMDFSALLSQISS

Row | SMILES | hydroxy radical-scavenging ED50 (concentration scavenging hydroxyl radical by 50%) [1] | other results
1 | C=CC(C)(C)c1cc(C(=O)c2c(-c3cc(-c4cc5cc(C(C)(C)C=C)c(O)cc5oc4=O)c(O)cc3O)oc3cc(O)ccc23)c(O)cc1O [compound 1, sphenostylisin A] | 0.71 µM | NF-κB inhibitory potency relative to compound 3 (NF-κB p65; times more potency than compound 3): 75 times; NF-κB p65 inhibitory potency relative to the positive control rocaglamide (NF-κB p65; times more potent than rocaglamide): > 10 times
2 | C=CC(C)(C)c1cc(-c2oc3cc(O)ccc3c2Cc2cc(-c3cc4cc(C(C)(C)C=C)c(O)cc4oc3=O)c(O)cc2O)c(O)cc1O [compound 2, sphenostylisin B] | 0.73 µM | 
3 | C=CC(C)(C)c1cc2c(cc1O)OC[C@H](c1cc(-c3oc4cc(O)ccc4c3C(=O)c3cc(C(C)(C)C=C)c(O)cc3O)c(O)cc1O)C2 [compound 3, sphenostylisin C] | 0.94 µM | 
4 | C=CC(C)(C)c1cc2cc(-c3ccc(O)cc3O)c(=O)oc2cc1O [compound 4, 7-hydroxy-6-(2-methylbut-3-en-2-yl)-2′,4′-dihydroxy-3-phenylcoumarin] | 2.6 µM | NF-κB p65 inhibitory activity retained relative to compound 1 (NF-κB p65; fraction of the activity of 1): one-tenth
5 | CC1(C)c2cc3cc(-c4ccc(O)cc4O)c(=O)oc3cc2OC1CO (stereo not drawn) [compound 5, 6-(2,7-epoxy-3-methylbut-1-ol-3-yl)-2′,4′-dihydroxy-3-phenylcoumarin] | 18.5 µM | 
6 | C=CC(C)(O)Cc1cc2cc(-c3ccc(O)cc3O)c(=O)oc2cc1O (stereo not drawn) [compound 6, 7-hydroxy-6-(2-hydroxy-2-methylbut-3-en-1-yl)-2′,4′-dihydroxy-3-phenylcoumarin] | >20 µM | 
7 | C=CC(C)(CO)c1cc2cc(-c3ccc(O)cc3O)c(=O)oc2cc1O (stereo not drawn) [compound 7, 7-hydroxy-6-(1-hydroxy-2-methylbut-3-en-2-yl)-2′,4′-dihydroxy-3-phenylcoumarin] | >20 µM | 
8 | C=CC(C)(CO)c1cc2c(=O)c(-c3ccc(O)cc3O)coc2cc1O (stereo not drawn) [compound 8, 7-hydroxy-6-(1-hydroxy-2-methylbut-3-en-2-yl)-2′,4′-dihydroxyisoflavone] | 2.2 µM | IC50 [2]: > 10 µM; IC50 (NF-κB p65): 0.45 µM
9 | CC1(C)c2cc(CC(=O)c3ccc(O)cc3O)c(O)cc2OC1CO (stereo not drawn) [compound 9, 2,4-dihydroxy-2′-dihydroxy-5′-(2,4′-epoxy-3-methylbut-1-ol-3-yl)deoxybenzoin] | 1.0 µM | 
10 | C=CC(C)(O)Cc1cc(CC(=O)c2ccc(O)cc2O)c(O)cc1O (stereo not drawn) [compound 10, 2,4-dihydroxy-2′,4′-dihydroxy-5′-(2-hydroxy-2-methylbut-3-en-1-yl)deoxybenzoin] | 0.60 µM | IC50 [2]: > 10 µM; IC50 (NF-κB p65): > 20 µM
11 | C=CC(C)(CO)c1cc(CC(=O)c2ccc(O)cc2O)c(O)cc1O (stereo not drawn) [compound 11, 2,4-dihydroxy-2′,4′-dihydroxy-5′-(1-hydroxy-2-methylbut-3-en-2-yl)deoxybenzoin] | 0.63 µM | IC50 [2]: > 10 µM; IC50 (NF-κB p65): > 20 µM
12 | O=c1c(O)c(-c2ccc(O)c(O)c2)oc2cc(O)cc(O)c12 [quercetin, reference compound] | 1.2 µM | 
